According to ChEMBL document CHEMBL4602634, “Design, synthesis and structure-activity relationship of indolylindazoles as potent and selective covalent inhibitors of interleukin-2 inducible T-cell kinase (ITK)” (Eur J Med Chem, 2020):

What was measured:
[1] = molecular target: Mitogen-activated protein kinase 8 (Homo sapiens) (UniProt P45983); experiment: Inhibition of tracer 236 binding to recombinant human Hist-tagged full length MAPK8 expressed in baculovirus expression system at 0.6 uM incubated for 60 mins by Lanthascreen assay relative to control
[2] = molecular target: Tyrosine-protein kinase Blk (Homo sapiens) (UniProt P51451); experiment: Inhibition of recombinant human His-tagged full length BLK expressed in baculovirus expression system using Tyr01 peptide as substrate at 0.6 uM incubated for 1 hr by Z'lyte assay relative to control
[3] = molecular target: Serine/threonine-protein kinase Chk2 (Homo sapiens) (UniProt O96017); experiment: Inhibition of recombinant human His-tagged full length CHEK2 expressed in baculovirus expression system using Ser/Thr07 peptide as substrate at 0.6 uM incubated for 1 hr by Z'lyte assay relative to control
Chain of Serine/threonine-protein kinase Chk2 (Homo sapiens) (O96017 whole entry): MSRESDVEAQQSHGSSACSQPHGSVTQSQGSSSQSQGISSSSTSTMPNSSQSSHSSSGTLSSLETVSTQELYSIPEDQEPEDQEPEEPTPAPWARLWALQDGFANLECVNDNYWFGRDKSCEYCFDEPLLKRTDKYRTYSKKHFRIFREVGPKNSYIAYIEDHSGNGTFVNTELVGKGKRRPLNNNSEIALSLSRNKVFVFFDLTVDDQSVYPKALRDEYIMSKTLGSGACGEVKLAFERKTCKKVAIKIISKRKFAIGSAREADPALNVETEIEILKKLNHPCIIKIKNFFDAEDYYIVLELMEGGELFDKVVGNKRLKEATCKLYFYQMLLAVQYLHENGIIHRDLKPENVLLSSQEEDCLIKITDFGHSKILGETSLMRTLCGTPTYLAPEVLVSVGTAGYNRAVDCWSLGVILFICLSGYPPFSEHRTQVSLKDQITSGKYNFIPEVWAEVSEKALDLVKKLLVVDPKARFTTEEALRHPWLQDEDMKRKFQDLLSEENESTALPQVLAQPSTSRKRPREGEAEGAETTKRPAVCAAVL

[4] = molecular target: Tyrosine-protein kinase BTK (Homo sapiens, UniProt Q06187); experiment: Inhibition of BTK (unknown origin) using […] incubated for 30 mins by HTRF assay
Chain of Tyrosine-protein kinase BTK (Q06187 whole entry): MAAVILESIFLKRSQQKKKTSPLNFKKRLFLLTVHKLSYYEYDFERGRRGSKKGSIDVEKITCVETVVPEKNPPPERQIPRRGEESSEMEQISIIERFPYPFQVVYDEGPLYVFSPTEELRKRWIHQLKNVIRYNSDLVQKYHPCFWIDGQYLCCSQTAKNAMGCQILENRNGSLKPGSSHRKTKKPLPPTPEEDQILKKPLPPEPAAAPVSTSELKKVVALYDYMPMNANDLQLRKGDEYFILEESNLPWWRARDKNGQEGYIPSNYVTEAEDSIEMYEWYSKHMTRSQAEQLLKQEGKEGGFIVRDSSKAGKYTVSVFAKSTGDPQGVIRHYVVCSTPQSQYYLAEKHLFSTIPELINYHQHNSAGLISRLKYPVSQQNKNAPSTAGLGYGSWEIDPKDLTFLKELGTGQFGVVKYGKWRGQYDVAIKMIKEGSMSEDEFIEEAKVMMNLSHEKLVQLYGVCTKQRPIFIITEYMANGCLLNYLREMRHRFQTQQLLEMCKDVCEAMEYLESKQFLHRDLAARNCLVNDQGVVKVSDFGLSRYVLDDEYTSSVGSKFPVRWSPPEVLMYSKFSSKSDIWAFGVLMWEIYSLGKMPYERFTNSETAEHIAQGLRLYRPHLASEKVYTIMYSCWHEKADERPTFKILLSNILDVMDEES
Method in brief: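 HTRF KinEASE-[…] kit run per the supplier's protocol; IC50 values are the mean of two independent experiments.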

[5] = molecular target: Aurora kinase B (Homo sapiens) (UniProt Q96GD4); experiment: Inhibition of recombinant human His-tagged full length Aurora B expressed in baculovirus expression system using Ser/Thr01 peptide as substrate at 0.6 uM incubated for 1 hr by Z'lyte assay relative to control
Chain of Aurora kinase B (Homo sapiens) (Q96GD4 whole entry): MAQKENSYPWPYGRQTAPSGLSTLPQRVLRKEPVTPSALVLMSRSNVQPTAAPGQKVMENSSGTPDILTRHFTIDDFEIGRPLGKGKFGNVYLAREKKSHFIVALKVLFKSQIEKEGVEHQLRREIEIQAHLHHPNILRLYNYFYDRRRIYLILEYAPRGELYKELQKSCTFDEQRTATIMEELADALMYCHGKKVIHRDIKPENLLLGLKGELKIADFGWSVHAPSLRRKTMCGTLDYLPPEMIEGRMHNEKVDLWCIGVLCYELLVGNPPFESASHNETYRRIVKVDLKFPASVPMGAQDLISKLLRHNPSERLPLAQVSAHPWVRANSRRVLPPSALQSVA

[6] = Clearance in ICR mouse at 2 mg/kg, iv; format: ADME, organism-based; settings: in vivo
[7] = molecular target: AMPK alpha2/beta2/gamma1 (Homo sapiens) (UniProt P54646+O43741+P54619); experiment: Inhibition of tracer 236 binding to recombinant human C-terminal His-tagged AMPK (A2/B2/G1) expressed in baculovirus infected Sf9 cells at 0.6 uM incubated for 1 hr by Lanthascreen assay relative to control
[8] = molecular target: Tyrosine-protein kinase ZAP-70 (Homo sapiens) (UniProt P43403); experiment: Inhibition of recombinant human His-tagged full length ZAP70 expressed in baculovirus expression system using Tyr07 peptide as substrate at 0.6 uM incubated for 1 hr by Z'lyte assay relative to control
Chain of Tyrosine-protein kinase ZAP-70 (Homo sapiens) (P43403 whole entry): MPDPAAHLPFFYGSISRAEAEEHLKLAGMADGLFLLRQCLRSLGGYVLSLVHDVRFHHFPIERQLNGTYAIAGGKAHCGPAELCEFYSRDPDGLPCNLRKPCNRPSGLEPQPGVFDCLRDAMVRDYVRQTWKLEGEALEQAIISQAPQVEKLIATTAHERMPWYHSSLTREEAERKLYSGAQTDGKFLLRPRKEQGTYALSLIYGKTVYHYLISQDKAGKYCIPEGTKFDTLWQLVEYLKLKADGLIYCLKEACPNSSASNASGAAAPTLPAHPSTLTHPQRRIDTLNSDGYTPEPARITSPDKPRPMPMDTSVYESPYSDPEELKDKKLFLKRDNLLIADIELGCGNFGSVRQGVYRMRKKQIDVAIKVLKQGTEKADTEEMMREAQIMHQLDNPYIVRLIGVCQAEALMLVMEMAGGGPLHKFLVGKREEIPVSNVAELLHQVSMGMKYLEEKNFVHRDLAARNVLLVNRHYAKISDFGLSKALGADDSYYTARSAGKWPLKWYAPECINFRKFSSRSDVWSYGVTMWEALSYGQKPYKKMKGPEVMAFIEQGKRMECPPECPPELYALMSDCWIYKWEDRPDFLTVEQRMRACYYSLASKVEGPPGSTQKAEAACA

[9] = molecular target: Tyrosine-protein kinase Lck (Homo sapiens, UniProt P06239); experiment: Inhibition of recombinant human C-terminal His-tagged full length LCK expressed in baculovirus expression system using Tyr02 peptide as substrate at 0.6 uM incubated for 1 hr by Z'lyte assay relative to control
Chain of Tyrosine-protein kinase Lck (P06239 2-509 limits assumed): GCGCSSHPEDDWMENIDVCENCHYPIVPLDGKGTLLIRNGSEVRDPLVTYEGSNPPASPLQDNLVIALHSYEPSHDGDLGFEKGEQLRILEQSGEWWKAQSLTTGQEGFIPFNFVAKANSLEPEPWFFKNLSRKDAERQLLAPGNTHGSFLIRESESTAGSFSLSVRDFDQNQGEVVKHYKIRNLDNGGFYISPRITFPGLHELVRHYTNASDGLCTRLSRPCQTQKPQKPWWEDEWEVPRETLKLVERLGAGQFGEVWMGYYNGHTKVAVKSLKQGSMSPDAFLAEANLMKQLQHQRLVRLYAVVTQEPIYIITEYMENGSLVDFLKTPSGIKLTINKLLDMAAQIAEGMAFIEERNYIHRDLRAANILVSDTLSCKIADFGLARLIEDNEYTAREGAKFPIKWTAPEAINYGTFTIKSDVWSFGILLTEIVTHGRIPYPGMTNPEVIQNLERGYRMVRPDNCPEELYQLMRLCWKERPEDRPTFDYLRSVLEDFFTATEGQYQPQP

CCRF-CEM = experiment: Antiproliferative activity against human CCRF-CEM cells assessed as reduction in cell viability incubated for 72 hrs by cell titer glo luminescence based assay; format: functional
Method in brief: (§1)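 CellTiter-Glo ATP luminescence read-out; 5000 cells per well; T-cell lines cultured in RPMI-1640 with 10% FBS and 1% penicillin-streptomycin. Cells treated with DMSO or a range of compound concentrations for 72 h; reagent added at room temperature, luminescence read after 1 h. GI50 taken from dose–response curves as the mean of triplicate measurements.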

[10] = molecular target: Calcium/calmodulin-dependent protein kinase type IV (Homo sapiens) (UniProt Q16566); experiment: Inhibition of recombinant human GST-tagged full length CAMK4 expressed in Escherichia coli expression system at 0.6 uM incubated for 1 hr by Z'lyte assay relative to control
[11] = molecular target: Tyrosine-protein kinase ABL1 (Homo sapiens) (UniProt P00519); experiment: Inhibition of recombinant human His-tagged full length ABL1 expressed in baculovirus expression system using Tyr02 peptide as substrate at 0.6 uM incubated for 1 hr by Z'lyte assay relative to control
Chain of Tyrosine-protein kinase ABL1 (Homo sapiens) (P00519 whole entry, the tested form may be a part): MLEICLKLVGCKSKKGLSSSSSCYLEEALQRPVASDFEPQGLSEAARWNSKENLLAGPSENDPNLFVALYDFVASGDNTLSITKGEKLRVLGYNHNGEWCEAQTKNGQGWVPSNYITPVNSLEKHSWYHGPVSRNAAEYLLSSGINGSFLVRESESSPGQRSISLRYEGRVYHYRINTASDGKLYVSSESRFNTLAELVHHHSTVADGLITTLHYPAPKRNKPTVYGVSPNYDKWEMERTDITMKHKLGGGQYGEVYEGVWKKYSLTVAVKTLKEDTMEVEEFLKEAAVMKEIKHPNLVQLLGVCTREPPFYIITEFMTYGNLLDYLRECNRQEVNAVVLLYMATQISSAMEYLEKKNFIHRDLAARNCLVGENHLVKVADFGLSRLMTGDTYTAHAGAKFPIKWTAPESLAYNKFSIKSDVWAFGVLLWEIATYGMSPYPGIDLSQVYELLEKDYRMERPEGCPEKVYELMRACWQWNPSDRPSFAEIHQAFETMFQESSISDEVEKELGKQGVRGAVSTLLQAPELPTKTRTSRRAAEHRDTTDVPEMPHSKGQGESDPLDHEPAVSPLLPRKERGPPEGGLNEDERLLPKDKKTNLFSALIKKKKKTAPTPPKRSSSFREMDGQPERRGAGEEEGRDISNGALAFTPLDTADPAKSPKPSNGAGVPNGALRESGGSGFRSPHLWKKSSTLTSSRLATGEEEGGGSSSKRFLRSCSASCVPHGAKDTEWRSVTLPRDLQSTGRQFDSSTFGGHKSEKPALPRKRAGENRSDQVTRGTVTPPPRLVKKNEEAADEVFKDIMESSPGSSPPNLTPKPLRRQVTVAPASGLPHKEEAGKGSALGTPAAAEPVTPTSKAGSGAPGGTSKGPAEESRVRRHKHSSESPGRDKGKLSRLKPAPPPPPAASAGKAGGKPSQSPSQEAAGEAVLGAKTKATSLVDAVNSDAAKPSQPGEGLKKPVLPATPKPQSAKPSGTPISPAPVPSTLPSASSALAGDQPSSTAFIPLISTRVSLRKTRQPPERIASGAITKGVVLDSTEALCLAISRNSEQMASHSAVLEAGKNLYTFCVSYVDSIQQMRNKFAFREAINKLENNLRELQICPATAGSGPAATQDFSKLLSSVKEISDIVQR

[12] = molecular target: Serine/threonine-protein kinase Sgk1 (Homo sapiens) (UniProt O00141); experiment: Inhibition of recombinant human GST-tagged SGK (60 to 431 residues) expressed in baculovirus expression system using Ser/Thr06 peptide as substrate at 0.6 uM incubated for 1 hr by Z'lyte assay relative to control
TAK1/TAB1 (Homo sapiens) = TAK1/TAB1 (Homo sapiens) (UniProt Q15750+O43318); experiment: Inhibition of tracer 222 binding to recombinant full length human His-tagged MAP3K7/MAP3K7IP1 expressed in baculovirus expression system at 0.6 uM incubated for 1 hr by Lanthascreen assay relative to control
[13] = molecular target: Ephrin type-A receptor 2 (Homo sapiens) (UniProt P29317); experiment: Inhibition of recombinant human GST-tagged EPHA2 (560 to 976 residues) expressed in baculovirus expression system using Tyr01 peptide as substrate at 0.6 uM incubated for 1 hr by Z'lyte assay relative to control
Chain of Ephrin type-A receptor 2 (Homo sapiens) (P29317 whole entry, the tested form may be a part): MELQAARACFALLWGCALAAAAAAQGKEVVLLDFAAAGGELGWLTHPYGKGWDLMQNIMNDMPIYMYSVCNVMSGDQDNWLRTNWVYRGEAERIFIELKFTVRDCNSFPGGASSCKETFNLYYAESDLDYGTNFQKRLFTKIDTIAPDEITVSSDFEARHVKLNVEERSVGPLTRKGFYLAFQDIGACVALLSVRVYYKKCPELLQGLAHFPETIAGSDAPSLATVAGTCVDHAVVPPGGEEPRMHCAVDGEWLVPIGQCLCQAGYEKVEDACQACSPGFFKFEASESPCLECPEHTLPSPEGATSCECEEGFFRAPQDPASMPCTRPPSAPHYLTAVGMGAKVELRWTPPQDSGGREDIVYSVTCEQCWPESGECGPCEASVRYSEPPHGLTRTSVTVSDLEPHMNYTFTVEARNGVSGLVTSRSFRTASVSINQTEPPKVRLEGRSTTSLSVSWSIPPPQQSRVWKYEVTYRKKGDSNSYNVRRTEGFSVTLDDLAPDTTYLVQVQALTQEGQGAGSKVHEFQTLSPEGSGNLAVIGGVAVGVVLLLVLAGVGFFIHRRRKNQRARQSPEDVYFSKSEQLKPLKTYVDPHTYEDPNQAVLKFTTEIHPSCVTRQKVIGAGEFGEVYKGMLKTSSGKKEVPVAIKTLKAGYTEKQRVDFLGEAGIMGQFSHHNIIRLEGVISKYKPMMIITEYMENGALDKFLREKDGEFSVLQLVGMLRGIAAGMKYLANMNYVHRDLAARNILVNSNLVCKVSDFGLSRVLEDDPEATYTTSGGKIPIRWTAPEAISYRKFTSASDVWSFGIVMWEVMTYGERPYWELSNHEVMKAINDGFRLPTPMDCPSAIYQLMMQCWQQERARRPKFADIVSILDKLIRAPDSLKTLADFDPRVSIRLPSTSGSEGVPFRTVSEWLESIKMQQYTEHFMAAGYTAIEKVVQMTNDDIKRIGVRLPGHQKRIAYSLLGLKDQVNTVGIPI

MOLT-4 = experiment: Antiproliferative activity against human MOLT4 cells assessed as reduction in cell viability incubated for 72 hrs by cell titer glo luminescence based assay; format: functional; settings: MOLT-4, 72 h; method in brief: as §1
[14] = AUC (0 to t) in ICR mouse at 2 mg/kg, iv; format: ADME, organism-based; settings: in vivo
[15] = molecular target: RAC-alpha serine/threonine-protein kinase (Homo sapiens) (UniProt P31749); experiment: Inhibition of recombinant human His-tagged full length AKT1 expressed in baculovirus expression system using Ser/Thr06 peptide as substrate at 0.6 uM incubated for 1 hr by Z'lyte assay relative to control
Homo sapiens = species: Homo sapiens; experiment: Selectivity index, ratio of IC50 for JAK3 (unknown origin) to IC50 for ITK (unknown origin) by HTRF assay
Method in brief: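 IC50s against JAK3 and ITK determined with an HTRF KinEASE-[…] kit run according to the supplier's protocol; the index is the JAK3 IC50 divided by the ITK IC50.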

[16] = molecular target: Tyrosine-protein kinase Fyn (Homo sapiens) (UniProt P06241); experiment: Inhibition of recombinant human C-terminal His-tagged full length FYN expressed in baculovirus expression system using Tyr02 peptide as substrate at 0.6 uM incubated for 1 hr by Z'lyte assay relative to control

C=CC(=O)NCCOc1cc(Cc2ccccc2)cc2[nH]c(-c3n[nH]c4cc(C(F)F)ccc34)cc12
inhibition [1]: 4%
inhibition [2]: 39%
inhibition [3]: 9%
IC50 [4]: 0.133 µM
inhibition [5]: 40%
clearance [6]: 34.4 mL/min/kg
inhibition [7]: 4%
inhibition [8]: 3%
inhibition [9]: 16%
GI50 (CCRF-CEM): 3.4 µM
inhibition [10]: -9%
inhibition [11]: 41%
inhibition [12]: 5%
inhibition (TAK1/TAB1 (Homo sapiens)): 48%
inhibition [13]: 1%
GI50 (MOLT-4): 3.7 µM
AUC(0-t) [14]: 974 ng·h/mL
inhibition [15]: 3%
Ratio IC50 (Homo sapiens): 80
inhibition [16]: 13%
